# Source: PubChem BioAssay (several laboratories)
# The list is not random: actives were taken first. Their share in the collection is about 0.77%.
# ABCB1 block: human ABCB1 inhibition, ABCG2 as counter-screen. CCRF-Adr cells, JC-1 efflux, flow cytometry. inhibition, % at 6.6 µM. hit rate 0.067% among 190,000. AID 1326; in the data active means inhibition above about 40%;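 further: 0% = vehicle and 100% = reference inhibitor; higher value means more JC-1 retained so stronger ABCB1 efflux block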
# Rad51 HR inh: Rad51 (human) homologous recombination inhibition; Q06609; AID 1385; hRad51 DNA strand exchange, fluorescence dequenching; hit rate 0.085% among 200,000; inhibition, % at 10 µM;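 active means inhibition above 40% at the single screening dose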;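 further: 0% = DMSO control wells and 100% = blanks with heterologous ssDNA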
# Target sequence (Q06609 whole entry, looked up): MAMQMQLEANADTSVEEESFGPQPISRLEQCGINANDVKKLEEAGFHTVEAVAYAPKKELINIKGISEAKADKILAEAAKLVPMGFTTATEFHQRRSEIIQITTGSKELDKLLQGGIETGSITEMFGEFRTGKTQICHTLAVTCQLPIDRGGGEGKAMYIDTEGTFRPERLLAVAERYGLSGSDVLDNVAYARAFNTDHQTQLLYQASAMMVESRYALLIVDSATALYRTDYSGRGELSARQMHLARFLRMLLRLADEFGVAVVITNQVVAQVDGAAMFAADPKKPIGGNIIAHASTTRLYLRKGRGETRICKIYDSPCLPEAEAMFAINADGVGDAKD
#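 Test system: preformed human Rad51 ssDNA filaments; also added: Donor/quencher-labelled 47-bp dsDNA substrate; doses: 10 µM final, single point; times: 37 °C 15-min filament assembly, 30-min compound preincubation, 15-min exchange; detection: FRET fluorescence dequenching, excitation 485 nm, emission 520 nm; read-out basis: Fluorescence-based percent inhibition, control- and blank-normalised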
# ABCG2 block: inhibitors of human ABCG2 transporter, ABCB1 counter-screen; Q9UNQ0; IgMXP3 cells, JC-1 efflux, flow cytometry; inhibition, % at 6.6 µM; hit rate 0.1% among 190,000;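 active means inhibition above 80%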;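 further: 0% = DMSO and 100% = nicardipine control wells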
#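 System: two drug-resistant human cell lines, ABCG2 and ABCB1; controls: nicardipine high and DMSO low controls; times: 10 min exposure at 25 °C with rotation, no wash; detection: flow cytometry of retained JC-1 fluorescence; read-out basis: percent efflux inhibition, scaled nicardipine 100% to DMSO 0%; doses: one concentration, 6.6 µM final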
# PERK inhibitor: human PERK inhibition, primary cell-based screen; CHO PERK-DD fusion, SEAP luminescence translation reporter; inhibition, % at 5.6 µM; hit rate 0.17% among 220,000; AID 1416;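 active means inhibition above the mean inhibition of all tested compounds plus 3 SD, set separately per screening campaign, cut at about 2.9% in these data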;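 further: PERK kinase domain activated by AP20187 dimerizer at 100 nM; 0% = DMSO with dimerizer and 100% = rapamycin at 8.4 µM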
# Furin inhibitor: blocks human furin protease activity; AID 463115; purified furin, fluorogenic substrate cleavage; hit rate 0.061% among 220,000; inhibition, % at 20 µM or 30 µM; P09958; in the data active means inhibition above about 25%
# Efa HMGR inh: E. faecalis class II HMG-CoA reductase inhibition | purified E. faecalis HMGR, NADPH absorbance 340 nm kinetic | inhibition, % at 10 µM | hit rate 0.41% among 190,000 | AID 1066;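 active means inhibition above a set limit, the median over all tested compounds plus 3 SD, cut at about 9.5% in these data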;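 further: enzyme runs in reverse so mevalonate oxidation gives rising NADPH absorbance; 0% = complete reaction with DMSO and 100% = background rate lacking mevalonate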
# The depositor's hits bear a star; x = not tested or not shown.
SMILES,ABCB1 block,Rad51 HR inh,ABCG2 block,PERK inhibitor,Furin inhibitor,Efa HMGR inh
Cc1ccc(C(=O)NCCc2ccncc2)cc1,0.1,3.8,-0.4,0.9,-3.5,11.9*
Cc1cc(C)cc(-n2c3nc4ccccc4nc3c3c(=O)n(Cc4ccco4)cnc32)c1,1.1,-5.5,1.4,-0.1,-19.4,17.2*
COc1ccccc1CNC(=O)CN(Cc1ccc(Cl)cc1)S(C)(=O)=O,0.8,x,3.2,-0.5,-27.0,2.7
CCOc1ccc(NC(=O)c2ccccc2SC)cc1,x,-0.5,x,1.1,-12.0,x
CCOC(=O)c1nc(NCCc2ccccc2)sc1C,0.7,-6.1,3.0,0.3,-25.5,10.8*
CSc1cccc(NC(=O)C2CCN(C(=O)c3ccccc3C)CC2)c1,0.4,10.5,6.5,-0.6,-22.2,-1.6
S=C1NCCc2ccc(Cl)cc2C1c1ccccc1 (stereo not given),0.6,0.3,2.1,0.9,-25.7,16.6*
Cc1cscc1NC(=O)/C=C/C(=O)O,x,-31.2,x,3.5*,-7.9,x
COc1ccc(OC)c(NC(=O)CSc2nc3ccccc3cc2Cc2ccccc2)c1,0.0,7.6,0.2,2.9*,-11.4,-4.6
O=C(Cn1ccc(C(F)(F)F)n1)N=Nc1c(O)[nH]c2ccccc12,0.9,x,22.7,2.0,-21.4,1.1
CCCCOCCCNC(=O)c1ccc(OC)cc1,0.4,1.6,13.7,-0.2,0.7,-2.4
NNc1nc2c(Cl)ccc(Cl)c2s1,-0.1,-1.8,1.7,0.4,2.3,18.7*
Cn1c(=O)c(C(=O)CSc2ccccc2)c(N)n(Cc2ccccc2)c1=O,1.1,-11.3,17.3,1.2,-18.5,14.2*
O=C1CC(=O)CC(c2ccccc2)C1,0.6,x,2.1,-0.8,-8.1,-2.6
COc1ccc(NC(=O)c2c3c(nc4ccccc24)CCC3)cc1S(=O)(=O)N1CCOCC1,-0.9,x,-2.6,-0.4,-13.3,2.6
Cn1cc(Cl)c(C(=O)NC(=S)Nc2sc3c(c2C#N)CCCCC3)n1,x,-6.2,0.6,0.6,-5.0,0.3
Cn1c(CN2CCCC2)c(C#N)c2ccccc21,0.1,1.9,0.9,0.0,-32.2,15.3*
CCCCOCCCNC(=O)c1ccc(OCC)cc1,0.5,x,2.9,0.3,-13.2,10.3*
CC(C)C[C@H](NC(=O)c1[nH]cnc1C(=O)Nc1ccccc1)C(=O)OC(C)(C)C,x,8.0,x,x,-9.7,x
Cc1ccc(/C(C#N)=C\c2cn(C)c3ccccc23)cc1,0.3,61.9*,4.5,1.1,-8.5,-0.3
COc1ccccc1N1CCN(C(=O)CN(C)S(=O)(=O)c2cc(C)ccc2OC)CC1,1.0,1.2,4.2,-1.5,-11.3,-4.5
COC(=O)c1ccc(C(=O)OC)c(NC(=O)CSCc2ccc(Cl)cc2)c1,0.8,-2.3,3.4,1.3,-13.4,2.1
FC(F)(F)c1cnc(Oc2ccccc2-c2nnco2)c(Cl)c1,0.5,0.7,1.1,-0.6,-9.9,-4.2
C=CCON/C(CCC)=C1\C(=O)C(C(=O)OC)C(C)(C)CC1=NC (stereo not given),0.2,28.9,6.4,1.5,-14.4,-2.5
CCOC(=O)CSc1nc(C)c2cc(C)c(C)cc2n1,0.7,0.7,4.5,0.8,-21.6,12.7*
SMILES,ABCB1 block,Rad51 HR inh,ABCG2 block,PERK inhibitor,Furin inhibitor,Efa HMGR inh
Nc1[nH]nc2nc3ccccc3cc12,-0.7,-0.7,-0.5,1.7,1.1,10.1*
COC(=O)C1=C(C)N(CCCC(=O)O)C(=O)NC1c1cccs1 (stereo not given),44.9*,6.2,0.0,-0.4,-13.4,-8.7
Cc1ccc(Cn2nnc3c(=O)n(CC(=O)NCc4ccco4)cnc32)cc1,0.5,-3.7,3.9,-0.7,-23.8,19.6*
CCC(CC)c1nc(NCCC(=O)O)c2ccccc2n1,0.3,3.5,0.1,3.1*,3.9,-7.0
CC(=O)N(c1cccc(C(F)(F)F)c1)c1nc(/C=C/C(=O)O)cs1,x,40.3*,x,1.0,-22.7,x
CCCCCCNC(=O)n1cc(F)c(=O)[nH]c1=O,x,-6.1,x,x,x,x
O=C1OC(c2cccs2)=N/C1=C/c1ccc(-c2cccc(C(=O)O)c2)o1,3.4,-15.3,2.1,1.0,-9.3,16.1*
